High-throughput results as filed in PubChem BioAssay.
Rin1-Abl PPI inh – inhibitors of Rin1-Abl protein binding, primary screen, biochemical, TR-FRET. Tyrosine-protein kinase ABL1 (Homo sapiens) + Ras and Rab interactor 1 (Homo sapiens), …. inhibition, % at 7.35 µM. 360,000 tested, 0.4% active. AID 588664, 2011; in the data active = inhibition above about 5%, passing the limit was not always enough
MBD2 DNA inh – inhibitors of MBD2 binding to methylated DNA, primary screen, biochemical, TR-FRET, DNA-binding domain, human | inhibition, % at 4.4 µM | MBD2 binding to methylated oligonucleotide | Methyl-CpG-binding domain protein 2 (Homo sapiens), Q9UBB5 | 370,000 tested, 0.31% active; in the data active = inhibition above about 13%
LEDGF integ inh – blockers of LEDGF/p75-dependent integrase strand transfer – biochemical, TR-FRET, high throughput, primary screen | HIV-1 integrase (with human LEDGF/p75) | TR-FRET IN-LEDGF/p75 DNA integration, Eu/Cy5 | inhibition, % at 3.7 µM | 370,000 tested, 0.64% active | AID 743269, 2014;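 active = inhibition above the screen-wide mean plus 3 SD, cut at about 13% in these data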;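 also: signal is the Cy5 over europium emission ratio at 671 and 618 nm; 0% = plate median of compound wells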
TDP2 inh – human TDP2 enzyme inhibitors, primary screen, biochemical, epi absorbance, recombinant enzyme. inhibition, % at 12.8 µM. 370,000 tested, 0.34% active. Tyrosyl-DNA phosphodiesterase 2 (Homo sapiens), O95551. T5PNP hydrolysis, p-nitrophenol absorbance 415 nm;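 active = inhibition above the mean of all tested compounds plus 3 SD, set per campaign, cut at about 25% in these data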;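 also: 0% = DMSO with enzyme and 100% = buffer with substrate but no TDP2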
Target sequence (O95551 whole entry, looked up): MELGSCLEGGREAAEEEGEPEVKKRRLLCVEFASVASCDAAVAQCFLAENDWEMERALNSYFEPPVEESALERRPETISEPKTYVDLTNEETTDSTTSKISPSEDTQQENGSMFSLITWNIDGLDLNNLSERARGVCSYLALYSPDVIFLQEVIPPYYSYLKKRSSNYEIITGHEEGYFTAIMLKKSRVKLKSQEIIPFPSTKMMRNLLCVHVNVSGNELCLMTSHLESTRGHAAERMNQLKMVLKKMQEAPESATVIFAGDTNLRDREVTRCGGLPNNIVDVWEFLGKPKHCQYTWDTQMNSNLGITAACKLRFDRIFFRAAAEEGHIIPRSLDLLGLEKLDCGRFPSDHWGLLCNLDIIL
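Assay system: Recombinant human TDP2 | Quantity: 120 nM TDP2 per well | Incubation: 2 h at 37 °C | Signal: Epi absorbance | Evaluation: Percent inhibition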
UHRF1 MBD2 ctr – UHRF1 methylated DNA binding inhibitors, primary screen, counter-screen for MBD2 inhibitor project, biochemical, TR-FRET, human UHRF1, single concentration; 370,000 tested, 0.75% active; UHRF1 binding to methylated oligo; inhibition, % at 4.4 µM; AID 687016, 2013; in the data active = inhibition above about 21%;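 also: UHRF1 SRA domain binding a hemimethylated CpG hairpin DNA probe; 0% = median of test compound wells and 100% = reference inhibitor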
Active calls of the source: *; nt = no result given. Compounds with a hit are over-represented: about 1.9% of the library has one in this group of screens.

SMILES	Rin1-Abl PPI inh	MBD2 DNA inh	LEDGF integ inh	TDP2 inh	UHRF1 MBD2 ctr
CCCC(=O)Nc1cc(C)c2c(=O)oc3ccccc3c2n1	1	1	-4	-5	0
CCC(C)N(C(=O)c1oc(=O)c2ccccc2c1-c1ccc(C)cc1)C(C)CC (configuration not stated)	nt	-3	-2	1	5
CCOC(=O)CSc1ccc2nnc(-c3ccccc3)n2n1	-2	-2	-1	-8	-1
COc1ccccc1CCC(=O)N(Cc1ccccc1)c1c(N)n(Cc2ccccc2)c(=O)[nH]c1=O	3	-1	1	-3	3
CC(C)C[C@@H](CN)NC(=O)c1nc[nH]c1C(=O)N[C@@H](Cc1c[nH]c2ccccc12)C(=O)CNC[C@H](C)NC(=O)c1nc[nH]c1C(=O)N[C@@H](C)C(=O)O	0	12	-1	10	24*
COC(=O)c1ccc(C(=O)O)nc1	5	0	6	-8	22*
COc1cccc(CNC(=S)OC2CCC23CCC(c2ccccc2)CC3)c1 (configuration not stated)	nt	3	-3	5	1
O=c1c(OC2OC(CO)C(O)C(O)C2OC2OC(CO)C(O)C(O)C2OC2OC(CO)C(O)C(O)C2O)c(-c2ccc(O)c(O)c2)oc2cc(O)cc(O)c12 (configuration not stated)	3	-2	5	0	1
N#CC1=C(N)Oc2cc(Nc3ccccc3)ccc2C1c1ccncc1 (configuration not stated)	-1	-3	-2	-5	-3
O=C(c1ccco1)N(Cc1cccc(F)c1)C1CCS(=O)(=O)C1 (configuration not stated)	-1	6	-4	-1	21*
COC(=O)[C@]12C[C@H](CC(=O)NCCCCc3ccccc3)C(=O)N(Cc3cccc4ccccc34)C1=C[C@H](C1CCCC1)O[C@@H]2C	nt	-1	0	-2	4
CCOc1ccc(C(=O)NCC(C)NC(=O)c2ccc(OCC)cc2)cc1 (configuration not stated)	0	6	4	-25	24*
O=C(Nc1ccc2c(c1)OCO2)NC1CCN(S(=O)(=O)c2ccc(F)cc2)CC1	nt	4	-2	4	-1
O=C(CCC1CCCCC1)Nc1nncs1	0	-4	-1	4	26*
CCCc1nc2ccc(C(=O)OC)cn2c1Cc1ccc(C)cc1	3	10	6	-1	22*
C[C@H]1CN(S(=O)(=O)c2c(F)cccc2F)CCN1S(=O)(=O)c1ccc2c(c1)OCCO2	1	-1	-2	10	1
Cc1ccc(S(=O)(=O)N2CCOCC2)cc1C(=O)OCC(=O)NC1CCS(=O)(=O)C1 (configuration not stated)	3	-3	-6	-5	21*
O=C(O[C@@H]1OC2COC(=O)c3cc(O)c(O)c(O)c3-c3c(cc(O)c(O)c3O)C(=O)O[C@@H]([C@H]1O)[C@@H]2O)c1cc(O)c(O)c(O)c1	69*	nt	nt	nt	nt
CNC(=O)NC(=O)COC(=O)CCCSc1nc2ccccc2s1	0	4	5	-11	-2
O=C(COc1ccc(F)cc1)Nc1nnc(S(=O)(=O)N2CCCC2)s1	1	0	-5	-5	37*
COc1ccc(-c2noc(CNC(=O)Nc3ccc(F)cc3)n2)cc1	2	4	-3	0	65*
Cc1ccccc1C(=O)NC1CCCCN(Cc2cccc(F)c2)C1=O (configuration not stated)	nt	-1	2	3	0
C[C@@H]1CCCCO[C@H](CN(C)C(=O)C2CCCCC2)[C@@H](C)CN([C@H](C)CO)C(=O)c2cc(N(C)C)ccc2O1	1	1	-3	-3	50*
CCN(CC1COc2ccccc2O1)S(=O)(=O)c1ccc(C)cc1 (configuration not stated)	-2	9	4	-11	26*
COc1cccc(-c2ccc3c(c2)[C@@H]2C[C@H]4[C@@H](CN2CC3)[C@H](C)ON4C)c1	nt	0	4	1	-3
SMILES	Rin1-Abl PPI inh	MBD2 DNA inh	LEDGF integ inh	TDP2 inh	UHRF1 MBD2 ctr
NC(=O)C1CCN(C(=O)COc2cccc3ccccc23)CC1	5	-2	-3	1	40*
O=C(O)C1=C(C(=O)Nc2cc(C(F)(F)F)ccc2Cl)CCCC1	1	-1	-3	4	29*
O=C(/C=C/c1ccc(-c2ccccc2)cc1)NC1=NCCS1	nt	-1	0	9	-3
Cc1ccc(C(=O)Nc2ccc(O)c(C(=O)O)c2)o1	1	4	1	-8	44*
CN1C2=N[C@@H](c3ccc4c(c3)OCO4)CC(=O)N2/C(=C\c2ccccc2)[C@@H]1c1ccccc1	nt	-3	0	-3	2
COc1ccc(-c2cc(C(=O)NNC(=S)NC(=O)c3c(-c4ccccc4)noc3C)[nH]n2)cc1	-1	1	-11	-1	22*
COc1ccccc1Cc1c(-c2ccc(C#N)cc2)nc2ccc(C)cn12	nt	1	-2	5	13
CSC(=NCc1ccc(F)cc1)NS(=O)(=O)c1cccs1	-2	-3	1	11	41*
CCOC(=O)c1c2c(n(C)c1C)C(=O)C(=O)c1ccc(Br)cc1-2	-3	5	7	-3	0
COc1ccc2c(CC(=O)OCC(=O)N(C)c3c(N)n(Cc4ccccc4)c(=O)[nH]c3=O)coc2c1	2	5	-1	1	22*
NC(=O)COC(=O)CC1CC2CCC1C2 (configuration not stated)	-5	2	12	0	21*
COCCSc1nc2c(c(=O)[nH]c(=O)n2C)n1Cc1cccc(C)c1	11*	0	-1	6	2
COc1ccccc1CCC[C@@H](CCS(=O)(=O)C(C)C)CC1CCCCC1	nt	3	-3	12	1
Cc1cc(NS(=O)(=O)c2ccc(NC(=O)CSc3nc4ncc(Br)cc4[nH]3)cc2)nc(C)n1	-2	3	-6	-3	39*
CN(C)CC(=O)N[C@@H]1CC[C@@H](CC(=O)NCCN2CCCCC2)O[C@@H]1CO	nt	0	3	-20	3
CCOC(=O)C1CCCN(C(=O)c2cc(Cl)ccc2Cl)C1 (configuration not stated)	2	10	0	3	22*
CC(=O)Nc1ccc(C(=O)N2CCCCC2c2cc(C(=O)NCc3ccc(F)cc3)no2)cc1 (configuration not stated)	-2	-1	-3	-2	2
CCC(C)Oc1ccc(/C=C/c2[nH]c(=O)[nH]c(=O)c2[N+](=O)[O-])cc1OC (configuration not stated)	7	0	1	-27	-5
COC(=O)c1cccc(C(=O)N2CCCC(C(=O)c3ccccc3OC)C2)c1 (configuration not stated)	-5	4	-3	-2	1
CC(C)CCNC(=O)C1CCCN(C(=O)c2ccc3c(c2)NC(=O)CS3)C1 (configuration not stated)	nt	-6	7	-3	-3
O=C(CN1CCCCCC1)Nc1cc(C(F)(F)F)ccc1Cl	-2	0	-1	7	1
